Assay outcomes: PubChem, The Scripps Research Institute Molecular Screening Center
GSTO1 inh: blocks human GSTO1 in RBBP9 counter-screen. P78417. recombinant GSTO1, activity-based probe fluorescence polarization. inhibition, % at 5.96 µM. actives 1.1% (n = 300,000). AID 1974;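 active = inhibition above the campaign mean inhibition plus 3 SD, cut at about 35% in these data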;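 note: 0% = GSTO1-1 with DMSO and 100% = wells lacking GSTO1-1 enzyme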
Target sequence (P78417 whole entry, looked up): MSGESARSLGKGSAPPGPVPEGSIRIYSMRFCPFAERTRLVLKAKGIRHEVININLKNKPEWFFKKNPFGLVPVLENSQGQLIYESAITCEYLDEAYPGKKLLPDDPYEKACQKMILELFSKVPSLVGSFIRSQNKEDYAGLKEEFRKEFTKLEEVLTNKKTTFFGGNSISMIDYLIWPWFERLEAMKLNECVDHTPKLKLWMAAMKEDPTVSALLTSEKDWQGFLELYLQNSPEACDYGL
PRMT1 inh: blocks human protein arginine methyltransferase 1; actives 1.3% (n = 370,000); inhibition, % at 2.79 µM; AID 652257; recombinant PRMT1, activity-based probe fluorescence polarization;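 active = inhibition above about 21% made by adding two undisclosed values, limit read from the data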
Fam108B counter: counter-screen for RBBP9 inhibitors: inhibitors of mouse Fam108B. recombinant Fam108B, FP-Rh probe fluorescence polarization. inhibition, % at 9.51 µM. actives 0.33% (n = 300,000). AID 1947;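 active = inhibition above the screen mean inhibition plus 3 SD, computed separately per campaign, cut at about 18% in these data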;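 note: inhibitors lower polarization as less probe binds the enzyme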
PME-1 primary: PME-1 (human) inhibition; Q9Y570; recombinant PME-1, FP-Rh probe fluorescence polarization; inhibition, % at 5.9 µM; actives 0.53% (n = 320,000);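 active = inhibition above the campaign mean of all compounds plus 3 SD, cut at about 26% in these data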;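 note: competitive labeling of PME-1 active site by serine hydrolase directed probe; 0% = PME-1 with DMSO and 100% = wells lacking PME-1 enzyme; inhibitors block probe labeling so polarization falls and inhibition rises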
Target sequence (Q9Y570 whole entry, looked up): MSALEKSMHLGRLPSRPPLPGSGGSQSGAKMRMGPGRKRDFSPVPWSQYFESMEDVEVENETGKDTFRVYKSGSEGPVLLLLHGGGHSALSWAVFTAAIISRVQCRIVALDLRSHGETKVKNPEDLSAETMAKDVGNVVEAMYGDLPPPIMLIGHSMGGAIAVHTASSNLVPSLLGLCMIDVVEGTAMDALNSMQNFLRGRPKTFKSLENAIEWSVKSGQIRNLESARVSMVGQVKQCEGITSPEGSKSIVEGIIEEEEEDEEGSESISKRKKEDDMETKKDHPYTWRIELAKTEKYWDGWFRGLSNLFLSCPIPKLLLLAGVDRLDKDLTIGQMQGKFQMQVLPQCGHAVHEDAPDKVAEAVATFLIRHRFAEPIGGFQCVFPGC
RBBP9 inh: inhibitors of human serine hydrolase RBBP9; O75884; recombinant RBBP9, FP-Rh probe fluorescence polarization; inhibition, % at 7.94 µM; actives 0.2% (n = 220,000);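 active = inhibition above the campaign mean of all tested compounds plus 3 SD, cut at about 14% in these data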;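 note: plate controls were DMSO wells with RBBP9 for no effect and wells lacking RBBP9 protein for full effect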
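system = RBBP9 protein | input = RBBP9 at 2.5 µM in dispensed solution, before mixing | measured by = fluorescence polarization (mP), excitation 525 nm, emission 598 nm | incubation = enzyme-compound preincubation 30 min, then probe labeling 45 min, 25 °C | buffer or medium = Tris-NaCl-Pluronic buffer, pH 8.0 | compound = single dose 7.94 µM | also added = FP-Rh probe, 375 nM dispensing solution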
PAD4 inh: blocks human protein arginine deiminase 4; recombinant PAD4, RCA probe fluorescence polarization; AID 485272; Q9UM07; actives 0.41% (n = 330,000); inhibition, % at 6.36 µM;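 active = percent inhibition above a cutoff equal to the mean of all tested compounds plus 3 SD, cut at about 15% in these data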;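 note: 0% = PAD4 with RCA probe and DMSO and 100% = probe without PAD4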
GSTO1 inh conf: GSTO1 (human) inhibition, confirmation; recombinant GSTO1, probe fluorescence polarization; inhibition, % at 5.96 µM; shares compounds with GSTO1 inh; actives 54% (n = 2,400);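 active = inhibition above the primary screen's cutoff, its mean inhibition plus 3 SD, cut at about 35% in these data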;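 note: loss of polarization as inhibitors block binding of rhodamine sulfonate ester activity probe; 0% = GSTO1 with DMSO and 100% = wells lacking GSTO1 enzyme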
* marks the source's active call; other numbers are inactive results; x = no result shown. An excerpt weighted towards active compounds, which were near 2.3% of everything screened.

SMILES	GSTO1 inh	PRMT1 inh	Fam108B counter	PME-1 primary	RBBP9 inh	PAD4 inh	GSTO1 inh conf
CCN(c1ccc(NC(=O)COC(=O)CCC(=O)c2ccc(F)cc2)cc1)C(C)C	38*	6	-1	4	-6	-3	24
Cc1cccc2c(=O)c(C(=O)NCCc3ccccc3)c[nH]c12	-8	-5	-2	-4	x	3	x
CNc1nc(C)c(C(=O)OCc2ccccc2)s1	3	0	3	-5	-1	-2	x
O=C(NC1CC1)C1CCN(C(=O)c2ccc(Cl)cc2)CC1	-6	-4	-1	-8	x	-1	x
Cc1ccc(S(=O)(=O)N(C)c2cccc3c2S(=O)(=O)N([C@H](C)c2ccccc2)C[C@@H](COCc2ccccc2)O3)cc1	x	-2	x	x	x	x	x
O=C(Cc1ccccc1Cl)NC1(O)C(=O)c2ccccc2C1=O	67*	4	1	4	6	14	67*
Cc1ccc(S(=O)(=O)NC[C@H]2O[C@@H](n3cnc4c(N)ncnc43)[C@H](O)[C@@H]2O)cc1	x	-1	x	x	x	x	x
CC(C)C(=O)Nc1ccc(C(=O)NNC(=S)NC(=O)c2ccco2)cc1	45*	6	5	5	-1	2	8
O=C(O)CC(CCc1ccccc1)OC1OC(CO)C(O)C(O)C1O (centres undefined)	53*	5	-7	-9	x	3	13
O=C(Nc1ccc(Cl)cc1)Nc1ccc(N2CCOCC2)cc1	6	2	0	11	-1	3	x
CCCN1c2cccc3cccc(c23)S1(=O)=O	-4	-1	-3	-5	-3	-2	x
COc1cccc(-c2[nH]nc3c2C(c2ccsc2)C(C#N)=C(N)O3)c1 (centres undefined)	51*	-3	-1	-6	2	6	33
O=C(CNC(=O)c1sc2ccccc2c1Cl)NCc1ccccc1	0	4	0	-1	x	-4	x
O=S1(=O)c2cccc3cccc(c23)N1CCBr	45*	2	4	1	x	0	51*
N#CCSc1nc2ccccc2c(=O)n1CCCC(=O)NCc1ccco1	2	-2	1	2	-9	-3	x
Cc1ccccc1C1CC(=O)c2ccccc2C1C (centres undefined)	x	3	x	x	x	x	x
N#C/C(=C\C=C\c1ccccc1[N+](=O)[O-])c1nc(-c2ccc3c(c2)OCO3)cs1	5	-6	5	0	2	1	x
O=C(Nc1ccc2cn[nH]c2c1)c1c(Cl)cccc1Cl	20	7	-3	-4	-2	0	x
O=C(CCc1ccc(O)c(O)c1)N/N=C/c1ccc2c(c1)OCO2	44*	20	1	-5	x	4	11
CCCCCNc1nc2ccccc2nc1NS(=O)(=O)c1cccs1	-20	4	0	11	-5	-5	x
Nc1c(O)ccc2c1C(=O)c1ccccc1C2=O	16	16	14	19	2	7	x
COCCn1c(C)cc(C(=O)COC(=O)CCS(=O)(=O)c2ccc(C)cc2)c1C	3	2	-1	2	x	-2	x
O=[N+]([O-])c1ccc(O)c(/C=N/Nc2nn[nH]n2)c1	47*	1	0	4	0	1	9
Cn1cnnc1SCc1ccccc1	3	-3	0	1	-1	1	x
O=C(O)C1CSC(c2ccncc2)N1 (centres undefined)	-1	x	-3	-1	-3	0	x
SMILES	GSTO1 inh	PRMT1 inh	Fam108B counter	PME-1 primary	RBBP9 inh	PAD4 inh	GSTO1 inh conf
O=[N+]([O-])c1ccc2[nH]c(O)c(N=NC(=S)NCC3CCCO3)c2c1 (centres undefined)	40*	-2	-3	4	-5	-3	45*
Cc1c(NC(=O)c2nn(C)c(=O)c3ccccc23)c(=O)n(-c2ccccc2)n1C	0	-1	1	2	-2	-5	x
Cc1ccc(SC/C(O)=C(\C#N)c2nc3ccccc3s2)cc1	49*	4	10	6	-7	-2	48*
O=C(O)c1cc(-c2ccc(/C=C3\NC(=O)N(c4ccccc4)C3=O)o2)ccc1Cl	21	6	5	-15	-9	-1	x
C/C(=N/NC(=O)Cc1cc(=O)[nH][nH]1)c1ccc([N+](=O)[O-])cc1	57*	8	-2	0	-1	-10	6
CCCCn1c(N)c(N(CCOC)C(=O)C(C)N2C(=O)c3ccccc3C2=O)c(=O)[nH]c1=O (centres undefined)	67*	-2	1	5	x	1	9
Cc1oc2c(O)c(O)ccc2c(=O)c1-c1ccccc1	22	19	1	4	x	3	x
COc1ccc(NC(=O)NCCC2=CCCCC2)cc1	64*	0	1	2	-4	0	10
Cc1ccc(N/N=C2\CC(=O)c3ccccc32)cc1Cl	48*	x	13	6	3	0	26
Cc1cc(C)n(-c2cc(O)c(-n3nc(C)cc3C)cc2O)n1	47*	2	4	3	-12	-6	3
O=[N+]([O-])c1ccc2[nH]c(O)c(N=NC(=S)Nc3cccnc3)c2c1	42*	2	5	5	8	-4	65*
CSCCCNC(=O)c1oc(=O)c2ccccc2c1-c1ccc(C)cc1	x	0	x	x	x	x	x
CCOc1ccc(NC(=O)C(C)NS(=O)(=O)c2ccc(NC(C)=O)cc2)cc1 (centres undefined)	-8	16	-1	-8	4	1	x
Cc1ccc2nc(/C(C#N)=C\c3ccc([N+](=O)[O-])o3)[nH]c2c1	39*	3	6	3	-9	-27	23
CC(C)(C)c1ccc(S(=O)(=O)/N=C2\C=C(NS(=O)(=O)c3ccccc3)C(=O)c3ccccc32)cc1	71*	-6	5	16	x	2	67*
CCN1CCN(C2=C(NS(=O)(=O)c3ccc(Br)cc3)C(=O)c3ccccc3C2=O)CC1	59*	22*	5	9	x	9	30
CC(Sc1nn(-c2ccc(F)cc2)c(=S)s1)C(=O)c1c(N)n(C)c(=O)n(C)c1=O (centres undefined)	-4	4	-3	-3	x	-2	x
CCN1CCN(C2=C(NS(=O)(=O)c3ccccc3)C(=O)c3ccccc3C2=O)CC1	49*	7	1	3	x	-12	38*
CC(=O)NN1C(=O)/C(=C/c2ccc(Br)o2)SC1=S	64*	25*	-5	-17	-9	-32	78*
COc1ccc(NC(=O)Nc2nnc(N3CCC(C)CC3)s2)cc1OC	-1	3	2	20	-1	-5	x
